Experimental data reported in ChEMBL document CHEMBL5058577, “EUbOPEN Chemogenomics Library 2 (Multiplex)” (2022).

System: U2OS
Experiment: Multiplex assay against U2OS
Type: toxicity, cell-based
Conditions: human
Method in brief: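 Per cents of healthy-nucleus cells form the tubulin, mitochondrial-mass and membrane-permeability phenotype values. Live cells were stained at seeding with Hoechst33342, BioTracker Green Microtubule Cytoskeleton Dye, MitoTracker Red and Annexin V Alexa Fluor 680. After compound addition they were imaged on a CQ1 microscope at 37°C and 5% CO2, and CellPathfinder machine-learning gating split them into Hoechst high-intensity objects or normal cells, normal cells into healthy, pyknosed or fragmented nuclei, and pyknosed cells into mitotic or apoptotic.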

[1] = 12 h, 1 µM, compound concentration 1 uM, replicate 1
[2] = 12 h, 1 µM, compound concentration 1 uM, replicate 2
[3] = 12 h, 10 µM, compound concentration 10 uM, replicate 1
[4] = 12 h, 10 µM, compound concentration 10 uM, replicate 2
[5] = 24 h, 1 µM, compound concentration 1 uM, replicate 1
[6] = 24 h, 1 µM, compound concentration 1 uM, replicate 2
[7] = 24 h, 10 µM, compound concentration 10 uM, replicate 1
[8] = 24 h, 10 µM, compound concentration 10 uM, replicate 2
[9] = 48 h, 1 µM, compound concentration 1 uM, replicate 1
[10] = 48 h, 1 µM, compound concentration 1 uM, replicate 2
[11] = 48 h, 10 µM, compound concentration 10 uM, replicate 1
[12] = 48 h, 10 µM, compound concentration 10 uM, replicate 2

c1cc(OCCCN2CCCCC2)ccc1CN1CCCCC1 [JNJ-5207852]
Population Apoptotic (%) [1]: 76% | Population Fragmented Nuclei (%) [1]: 29% | Population Healthy Nuclei (%) [1]: 65% | Population Hoechst High Intensity Objects (%) [1]: 2% | Population Membrane Permeable-Phenotype (%) [1]: 5% | Population Mitochondria Different-Phenotype (%) [1]: 3% | Population Mitotic Cells (%) [1]: 23% | Population Normal (%) [1]: 97% | Population Pyknosed Nuclei (%) [1]: 5% | Population Tubulin-Different-Phenotype (%) [1]: 3% | Total Cell Count [1]: 253 | Population Apoptotic (%) [2]: 58% | Population Fragmented Nuclei (%) [2]: 25% | Population Healthy Nuclei (%) [2]: 62% | Population Hoechst High Intensity Objects (%) [2]: 0% | Population Membrane Permeable-Phenotype (%) [2]: 7% | Population Mitotic Cells (%) [2]: 41% | Population Normal (%) [2]: 99% | Population Pyknosed Nuclei (%) [2]: 11% | Total Cell Count [2]: 106 | Population Apoptotic (%) [3]: 73% | Population Fragmented Nuclei (%) [3]: 34% | Population Healthy Nuclei (%) [3]: 57% | Population Hoechst High Intensity Objects (%) [3]: 2% | Population Membrane Permeable-Phenotype (%) [3]: 5% | Population Mitochondria Different-Phenotype (%) [3]: 3% | Population Mitotic Cells (%) [3]: 26% | Population Normal (%) [3]: 97% | Population Pyknosed Nuclei (%) [3]: 8% | Population Tubulin-Different-Phenotype (%) [3]: 3% | Total Cell Count [3]: 228 | Population Apoptotic (%) [4]: 85% | Population Fragmented Nuclei (%) [4]: 13% | Population Healthy Nuclei (%) [4]: 80% | Population Hoechst High Intensity Objects (%) [4]: 4% | Population Membrane Permeable-Phenotype (%) [4]: 7% | Population Mitochondria Different-Phenotype (%) [4]: 9% | Population Mitotic Cells (%) [4]: 14% | Population Normal (%) [4]: 95% | Population Pyknosed Nuclei (%) [4]: 6% | Population Tubulin-Different-Phenotype (%) [4]: 6% | Total Cell Count [4]: 120 | Population Apoptotic (%) [5]: 84% | Population Fragmented Nuclei (%) [5]: 25% | Population Healthy Nuclei (%) [5]: 65% | Population Hoechst High Intensity Objects (%) [5]: 1% | Population Membrane Permeable-Phenotype (%) [5]: 3% | Population Mitochondria Different-Phenotype (%) [5]: 2% | Population Mitotic Cells (%) [5]: 16% | Population Normal (%) [5]: 98% | Population Pyknosed Nuclei (%) [5]: 8% | Population Tubulin-Different-Phenotype (%) [5]: 2% | Total Cell Count [5]: 287 | Population Apoptotic (%) [6]: 66% | Population Fragmented Nuclei (%) [6]: 21% | Population Healthy Nuclei (%) [6]: 68% | Population Hoechst High Intensity Objects (%) [6]: 0% | Population Membrane Permeable-Phenotype (%) [6]: 4% | Population Mitotic Cells (%) [6]: 33% | Population Normal (%) [6]: 100% | Population Pyknosed Nuclei (%) [6]: 10% | Population Tubulin-Different-Phenotype (%) [6]: 4% | Total Cell Count [6]: 119 | Population Apoptotic (%) [7]: 82% | Population Fragmented Nuclei (%) [7]: 28% | Population Healthy Nuclei (%) [7]: 62% | Population Hoechst High Intensity Objects (%) [7]: 1% | Population Membrane Permeable-Phenotype (%) [7]: 4% | Population Mitochondria Different-Phenotype (%) [7]: 3% | Population Mitotic Cells (%) [7]: 17% | Population Normal (%) [7]: 98% | Population Pyknosed Nuclei (%) [7]: 8% | Population Tubulin-Different-Phenotype (%) [7]: 3% | Total Cell Count [7]: 271 | Population Apoptotic (%) [8]: 84% | Population Fragmented Nuclei (%) [8]: 10% | Population Healthy Nuclei (%) [8]: 80% | Population Membrane Permeable-Phenotype (%) [8]: 8% | Population Mitochondria Different-Phenotype (%) [8]: 5% | Population Mitotic Cells (%) [8]: 15% | Population Tubulin-Different-Phenotype (%) [8]: 8% | Total Cell Count [8]: 157 | Population Apoptotic (%) [9]: 82% | Population Fragmented Nuclei (%) [9]: 21% | Population Healthy Nuclei (%) [9]: 69% | Population Hoechst High Intensity Objects (%) [9]: 2% | Population Membrane Permeable-Phenotype (%) [9]: 4% | Population Mitochondria Different-Phenotype (%) [9]: 2% | Population Mitotic Cells (%) [9]: 17% | Population Normal (%) [9]: 97% | Population Pyknosed Nuclei (%) [9]: 8% | Population Tubulin-Different-Phenotype (%) [9]: 4% | Total Cell Count [9]: 400 | Population Apoptotic (%) [10]: 76% | Population Fragmented Nuclei (%) [10]: 19% | Population Healthy Nuclei (%) [10]: 71% | Population Hoechst High Intensity Objects (%) [10]: 3% | Population Membrane Permeable-Phenotype (%) [10]: 9% | Population Mitochondria Different-Phenotype (%) [10]: 4% | Population Mitotic Cells (%) [10]: 23% | Population Normal (%) [10]: 96% | Population Tubulin-Different-Phenotype (%) [10]: 3% | Total Cell Count [10]: 152 | Population Apoptotic (%) [11]: 86% | Population Fragmented Nuclei (%) [11]: 22% | Population Healthy Nuclei (%) [11]: 70% | Population Hoechst High Intensity Objects (%) [11]: 2% | Population Membrane Permeable-Phenotype (%) [11]: 7% | Population Mitochondria Different-Phenotype (%) [11]: 3% | Population Mitotic Cells (%) [11]: 13% | Population Normal (%) [11]: 97% | Population Pyknosed Nuclei (%) [11]: 6% | Population Tubulin-Different-Phenotype (%) [11]: 5% | Total Cell Count [11]: 345 | Population Apoptotic (%) [12]: 93% | Population Fragmented Nuclei (%) [12]: 14% | Population Healthy Nuclei (%) [12]: 78% | Population Hoechst High Intensity Objects (%) [12]: 1% | Population Membrane Permeable-Phenotype (%) [12]: 6% | Population Mitochondria Different-Phenotype (%) [12]: 2% | Population Mitotic Cells (%) [12]: 6% | Population Normal (%) [12]: 98% | Population Tubulin-Different-Phenotype (%) [12]: 4% | Total Cell Count [12]: 245
